Data published in ChEMBL document CHEMBL3227984, “5-Substituted uracil arabinonucleosides as potential antiviral agents” (J Med Chem, 1979).
The source made the active and inactive calls. The calls are words filed in the database; no cut-off is given here.

Assays:
[1] = test system: Vesicular stomatitis virus; experiment: Antiviral activity against Vesicular stomatitis virus infected in primary rabbit kidney cells assessed as inhibition of virus-induced cytopathogenicity; assay type: functional
Human alphaherpesvirus 1 [2] = experiment: Antiviral activity against HSV1 KOS infected in human skin fibroblasts assessed as inhibition of virus-induced cytopathogenicity; assay type: functional, organism-based
[3] = Cytotoxicity against human skin fibroblasts assessed as change in cell morphology; settings: skin fibroblast
[4] = Cytotoxicity against primary rabbit kidney cells assessed as change in cell morphology; assay type: cell-based, Oryctolagus cuniculus
Human alphaherpesvirus 1 [5] = experiment: Antiviral activity against HSV1 KOS infected in primary rabbit kidney cells assessed as inhibition of virus-induced cytopathogenicity; assay type: functional
[6] = Cytotoxicity against human skin fibroblasts assessed as inhibition of DNA synthesis by labeled thymidine/2'-deoxyuridine assay; settings: skin fibroblast
Method in brief: (§1)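 DNA synthesis in cultures (primary rabbit kidney cells or human skin fibroblasts) exposed to the analogues was monitored by incorporation of labeled thymidine or labeled 2'-deoxyuridine.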

[7] = Dissociation constant, pKa of the compound; assay type: physicochemical
[8] = Cytotoxicity against primary rabbit kidney cells assessed as inhibition of DNA synthesis by labeled thymidine/2'-deoxyuridine assay; assay type: cell-based, Oryctolagus cuniculus; method in brief: as §1

Cc1cn([C@@H]2O[C@H](CO)[C@@H](O)[C@@H]2O)c(=O)[nH]c1=O
ID50 [1]: >1 ×10⁻⁴ M
Antiviral activity (Human alphaherpesvirus 1 [2]): Active
Activity [3]: Non-toxic
Activity [4]: Non-toxic
ID50 (Human alphaherpesvirus 1 [5]): 3.9 ×10⁻⁷ M

O=c1[nH]c(=O)n([C@@H]2O[C@H](CO)[C@@H](O)[C@@H]2O)cc1O
ID50 [1]: >1 ×10⁻⁴ M
Activity [6]: Non-toxic
pKa [7]: 7.8
Antiviral activity (Human alphaherpesvirus 1 [2]): Active
Activity [3]: Non-toxic
Activity [4]: Non-toxic
ID50 (Human alphaherpesvirus 1 [5]): >3.9 ×10⁻⁴ M
Activity [8]: Non-toxic

O=c1[nH]c(=O)n([C@@H]2O[C@H](CO)[C@@H](O)[C@@H]2O)cc1[N+](=O)[O-]
ID50 [1]: >1 ×10⁻⁴ M
Activity [6]: Non-toxic
pKa [7]: 5.7
Antiviral activity (Human alphaherpesvirus 1 [2]): Active
Activity [3]: Non-toxic
Activity [4]: Non-toxic
ID50 (Human alphaherpesvirus 1 [5]): >6.9 ×10⁻⁴ M
Activity [8]: Non-toxic

O=c1[nH]c(=O)n([C@@H]2O[C@H](CO)[C@@H](O)[C@@H]2O)cc1Br
pKa [7]: 8

N#Cc1cn([C@@H]2O[C@H](CO)[C@@H](O)[C@@H]2O)c(=O)[nH]c1=O
ID50 [1]: >1 ×10⁻⁴ M
Activity [6]: Non-toxic
pKa [7]: 6.8
Antiviral activity (Human alphaherpesvirus 1 [2]): Active
Activity [3]: Non-toxic
Activity [4]: Non-toxic
ID50 (Human alphaherpesvirus 1 [5]): >3.7 ×10⁻⁴ M
Activity [8]: Non-toxic

O=c1ccn([C@@H]2O[C@H](CO)[C@@H](O)[C@@H]2O)c(=O)[nH]1 [ARAURIDINE]
ID50 [1]: >1 ×10⁻⁴ M
Antiviral activity (Human alphaherpesvirus 1 [2]): Active
Activity [3]: Non-toxic
Activity [4]: Non-toxic
ID50 (Human alphaherpesvirus 1 [5]): 4.1 ×10⁻⁵ M

O=c1[nH]c(=O)n([C@@H]2O[C@H](CO)[C@@H](O)[C@@H]2O)cc1I
pKa [7]: 8
